Assay results of several laboratories.
Lines come from different studies, so protocols differ.
CSF1R autoinhibited: Macrophage colony-stimulating factor 1 receptor, autoinhibited (CSF1R, Homo sapiens, UniProt P07333)
CSF1R Y969C: Macrophage colony-stimulating factor 1 receptor (CSF1R, Homo sapiens, UniProt P07333, Y969C)
CSF1R: Macrophage colony-stimulating factor 1 receptor (CSF1R, Homo sapiens, UniProt P07333)

O=C(NCCCC1CCCCC1)c1ccc(CNC(=O)c2cnn(-c3ccccc3)c2C(F)(F)F)cc1  remaining binding (CSF1R autoinhibited; cell-free assay, competition with immobilised ligand; 0.1 µM): 100%
Nc1ncnc2occ(-c3ccc(NC(=O)Nc4cc(C(F)(F)F)ccc4F)cc3)c12  remaining signal (CSF1R autoinhibited; cell-free assay; 20 µM): 0.95%
Cc1cc(NC(=O)c2cccc3cc(-c4cccc5[nH]nc(N)c45)ccc23)ccc1F  activity vs control (CSF1R Y969C; enzyme activity, inhibitor; 0.1 µM): 30%
CCN(CC)CCNC(=O)c1c(C)[nH]c(/C=C2\C(=O)Nc3ccc(F)cc32)c1C  inhibition (CSF1R; cell-free assay; 0.3 µM): 98%
COc1cc2nccc(Oc3ccc(NC(=O)c4c5n(n(-c6ccc(F)cc6)c4=O)CCCC5)cc3)c2cc1OC  inhibition (CSF1R; enzyme activity, inhibitor; 0.1 µM): 38%
CCCOc1ccc(OC)c(F)c1C(=O)c1ccc(C(=O)N[C@@H]2CNC[C@H]2NC(=O)c2ccc3[nH]ncc3c2)cc1  remaining activity (CSF1R Y969C; enzyme activity, inhibitor; 10 µM): 57%
O=C1Nc2ccc(Cl)cc2C1=Cc1cc(Cl)c(O)c(Cl)c1  remaining signal (CSF1R; cell-free assay; 0.5 µM): 77.9%
Cc1noc([C@H]2C[C@@H](c3ccc(C(F)(F)F)cc3)CN(C(=O)N3CCS(=O)(=O)C3)C2)n1  remaining binding (CSF1R; cell-free assay, competition with immobilised ligand; 1 µM): 100%
Cc1ccc(NC(=O)c2ccc(C)c(C(F)(F)F)c2)cc1C#Cc1nn(C2CCC(O)CC2)c2ncnc(N)c12 (centres unmarked)  remaining signal (CSF1R; cell-free assay; 10 µM): 4%
CN(C)C1CCN(CC#Cc2nn(C3CCCC3)c3nc(NCc4ccccc4)ncc23)C1 (centres unmarked)  inhibition (CSF1R; enzyme activity, inhibitor, FRET; 0.1 µM): 44%
CNC(=O)c1cc2c(Oc3ccc(NC(=O)C4(C(=O)Nc5ccc(F)cc5)CC4)cc3)ccnc2cc1OC  inhibition (CSF1R Y969C; enzyme activity, inhibitor, radiometric; 1 µM): 77%
O=S(=O)(c1cccc2cnccc12)N1CCCNCC1  remaining signal (CSF1R; cell-free assay; 0.5 µM): 97.9%
Cc1nc(N2CC[C@@H](O)C2)ncc1-c1cc(C(F)(F)F)cc2[nH]ncc12  remaining binding (CSF1R; cell-free assay, competition with immobilised ligand; 1 µM): 89%
Oc1ccc(-c2nc(-c3ccncc3)c(-c3ccc(F)cc3)[nH]2)cc1  remaining signal (CSF1R; cell-free assay; 0.5 µM): 96.9%
CN(C)C(=O)Cn1cc(-c2nc([C@@](C)(c3ccc(-c4cnc(N)nc4)cc3)C3CC3)no2)cn1  remaining binding (CSF1R; cell-free assay, competition with immobilised ligand; 1 µM): 92%
CCCS(=O)(=O)Nc1ccc(F)c(C(=O)c2c[nH]c3ncc(-c4ccc(Cl)cc4)cc23)c1F  inhibition (CSF1R; enzyme activity, inhibitor; 1 µM): < 20%
Cc1c(NC(=O)c2cc(C(N)=O)nc3cc(F)ccc23)c(C(F)(F)F)nn1Cc1ccc(C#N)cc1  remaining binding (CSF1R; cell-free assay, competition with immobilised ligand; 1 µM): 83%
O=C(CSc1nc2nccnc2c(=O)n1CCc1ccccc1)Nc1nccs1  inhibition (CSF1R; enzyme activity, inhibitor; 10 µM): 13%
CN(c1ccnc(CNc2nc(Nc3ccc4c(c3)CC(=O)N4)ncc2C(F)(F)F)n1)S(C)(=O)=O  remaining binding (CSF1R; cell-free assay, competition with immobilised ligand; 1 µM): 100%
Cc1cnc(NC2CCOCC2)nc1-n1cnc(C(=O)NC(CN)c2cc(F)cc(Cl)c2)c1 (centres unmarked)  remaining activity (CSF1R; enzyme activity, inhibitor, radiometric; 1 µM): 103%
